What was measured:
[1] = target: T1, Prostaglandin G/H synthase 1 (Ovis aries, UniProt P05979); assay: Inhibition of COX1 in ram seminal vesicle by enzyme immunoassay
T1 sequence (P05979 whole entry): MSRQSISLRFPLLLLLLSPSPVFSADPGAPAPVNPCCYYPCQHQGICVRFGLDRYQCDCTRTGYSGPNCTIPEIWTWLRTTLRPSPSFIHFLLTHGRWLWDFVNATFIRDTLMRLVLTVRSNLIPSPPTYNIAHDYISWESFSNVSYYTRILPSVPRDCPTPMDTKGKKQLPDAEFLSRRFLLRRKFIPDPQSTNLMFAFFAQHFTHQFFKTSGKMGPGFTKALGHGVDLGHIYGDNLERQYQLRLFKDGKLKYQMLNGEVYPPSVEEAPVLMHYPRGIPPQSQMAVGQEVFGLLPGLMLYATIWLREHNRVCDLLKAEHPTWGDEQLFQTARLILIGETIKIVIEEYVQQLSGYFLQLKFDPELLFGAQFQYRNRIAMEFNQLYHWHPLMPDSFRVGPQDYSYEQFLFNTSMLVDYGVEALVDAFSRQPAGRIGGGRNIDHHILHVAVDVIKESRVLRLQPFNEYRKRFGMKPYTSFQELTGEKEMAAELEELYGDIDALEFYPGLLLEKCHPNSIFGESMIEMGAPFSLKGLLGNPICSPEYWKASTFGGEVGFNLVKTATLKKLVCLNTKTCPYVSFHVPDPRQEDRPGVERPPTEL
In short: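 PGE2, the main arachidonic acid metabolite, was quantified by competitive enzyme immunoassay.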

[2] = target: T2, Prostaglandin G/H synthase 1 (Ovis aries) (UniProt P05979); assay: Inhibition of COX1 in ram seminal vesicle at 8 uM by enzyme immunoassay; assay type: tissue-based
T2 sequence (whole entry): T1 sequence (P05979 whole entry)

[3] = target: T3, Prostaglandin G/H synthase 2 (Ovis aries) (UniProt P79208); assay: Inhibition of COX2 in sheep placental vesicle at 8 uM by enzyme immunoassay
T3 sequence (whole entry): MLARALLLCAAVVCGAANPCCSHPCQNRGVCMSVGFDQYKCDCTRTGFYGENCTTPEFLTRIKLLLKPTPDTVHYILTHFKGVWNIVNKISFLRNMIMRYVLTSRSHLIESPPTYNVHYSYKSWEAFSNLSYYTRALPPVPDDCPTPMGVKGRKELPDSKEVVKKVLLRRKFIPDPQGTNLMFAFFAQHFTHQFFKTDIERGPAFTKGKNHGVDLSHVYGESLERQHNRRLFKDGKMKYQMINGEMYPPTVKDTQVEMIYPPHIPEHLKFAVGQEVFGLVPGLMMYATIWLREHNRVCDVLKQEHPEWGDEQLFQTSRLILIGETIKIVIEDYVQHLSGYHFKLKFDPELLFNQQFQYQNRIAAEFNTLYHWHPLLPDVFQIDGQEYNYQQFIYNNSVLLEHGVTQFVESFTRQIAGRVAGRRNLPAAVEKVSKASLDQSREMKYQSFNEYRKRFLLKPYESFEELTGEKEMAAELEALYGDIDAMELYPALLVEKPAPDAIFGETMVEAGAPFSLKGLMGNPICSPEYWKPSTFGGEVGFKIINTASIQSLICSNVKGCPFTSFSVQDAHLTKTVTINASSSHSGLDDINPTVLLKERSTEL

[4] = target: T4, Polyunsaturated fatty acid 5-lipoxygenase (Homo sapiens, UniProt P09917); assay: Inhibition of 5LOX-mediated LTB4 formation in stimulated human polymorphonuclear leukocytes
T4 sequence (P09917 whole entry): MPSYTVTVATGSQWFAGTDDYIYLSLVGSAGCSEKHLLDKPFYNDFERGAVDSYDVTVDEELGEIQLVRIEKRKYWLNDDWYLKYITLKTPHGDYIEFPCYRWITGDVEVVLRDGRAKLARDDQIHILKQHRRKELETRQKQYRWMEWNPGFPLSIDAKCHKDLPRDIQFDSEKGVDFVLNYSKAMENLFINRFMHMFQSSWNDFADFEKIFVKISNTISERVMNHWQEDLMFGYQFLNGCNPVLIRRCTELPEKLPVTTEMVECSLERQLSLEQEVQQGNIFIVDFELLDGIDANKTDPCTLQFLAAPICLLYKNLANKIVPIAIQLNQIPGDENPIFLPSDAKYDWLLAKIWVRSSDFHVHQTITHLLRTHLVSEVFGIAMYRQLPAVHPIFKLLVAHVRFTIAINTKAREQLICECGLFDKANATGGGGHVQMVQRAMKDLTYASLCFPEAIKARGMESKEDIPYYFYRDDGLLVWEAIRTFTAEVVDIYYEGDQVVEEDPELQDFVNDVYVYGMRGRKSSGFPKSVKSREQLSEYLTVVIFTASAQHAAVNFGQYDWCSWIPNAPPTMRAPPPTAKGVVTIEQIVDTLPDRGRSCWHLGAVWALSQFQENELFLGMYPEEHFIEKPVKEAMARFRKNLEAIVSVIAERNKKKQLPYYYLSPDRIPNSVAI
In short: (§1)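 5-LOX-mediated LTB4 formation was measured in stimulated human polymorphonuclear leukocytes in 96-well format. For IC50, at least 3 concentrations were tested in at least 3 independent experiments, each in duplicate, and IC50 was derived from a semilogarithmic dose plot. Results are given as means ± S.D.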

[5] = target: T5, Polyunsaturated fatty acid 5-lipoxygenase (Homo sapiens) (UniProt P09917); assay: Inhibition of 5LOX-mediated LTB4 formation in stimulated human polymorphonuclear leukocytes at 8 uM
T5 sequence (whole entry): T4 sequence (P09917 whole entry)
In short: as §1, with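 “format. […]” for “format.”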

[6] = target: T6, Prostaglandin G/H synthase 2 (Ovis aries, UniProt P79208); assay: Inhibition of COX2 in sheep placental vesicle by enzyme immunoassay
T6 sequence (P79208 whole entry): T3 sequence (whole entry)

Q: How did the IC50 ([1]; read-out: IC50) turn out when C=CCc1ccc(O)c(-c2ccc(OC)c(/C=C\C)c2)c1 was run?
A: Its IC50 is 2800 nM.

Q: What about the inhibition [2] of the same molecule?
A: Its inhibition is 68.6%.

Q: And the inhibition [3]?
A: The inhibition was 62.7%.

Q: And the IC50 ([4]; read-out: IC50)?
A: Its IC50 is 1100 nM.

Q: What about the inhibition [5] of the same molecule?
A: Its inhibition is 99.9%.

Q: And the IC50 ([6]; read-out: IC50)?
A: The IC50 was 900 nM.

Q: C=CCc1ccc(O)c(-c2ccc(OC)c(/C=C/C)c2)c1 was tested. Which IC50 ([1]; read-out: IC50) did it give?
A: Its IC50 is 700 nM.

Q: What about the inhibition [2] of the same molecule?
A: The inhibition was 80.5%.

Q: And the inhibition [3]?
A: The inhibition was 81.5%.

Q: What about the IC50 ([4]; read-out: IC50) of the same molecule?
A: The IC50 was 2100 nM.

Q: What about the inhibition [5] of the same molecule?
A: Its inhibition is 99.3%.

Q: What about the IC50 ([6]; read-out: IC50) of the same molecule?
A: The IC50 was 200 nM.

Q: For C=CCc1ccc(OC(C)=O)c(-c2ccc(OC(C)=O)c(CC=C)c2)c1, which inhibition [2] is on record?
A: Its inhibition is 6.8%.

Q: What about the inhibition [3] of the same molecule?
A: The inhibition was 13.8%.

Q: And the IC50 ([4]; read-out: IC50)?
A: Its IC50 is 4500 nM.

Q: What about the inhibition [5] of the same molecule?
A: The inhibition was 64.9%.

Q: For C=CCc1ccc(O)c(-c2ccc(O)c(/C=C/C)c2)c1, which IC50 ([1]; read-out: IC50) is on record?
A: The IC50 was 600 nM.

Q: And the inhibition [2]?
A: Its inhibition is 84.8%.

Q: What about the inhibition [3] of the same molecule?
A: Its inhibition is 75.1%.

Q: And the IC50 ([4]; read-out: IC50)?
A: Its IC50 is 1000 nM.

Q: And the inhibition [5]?
A: The inhibition was 100%.

Q: What about the IC50 ([6]; read-out: IC50) of the same molecule?
A: The IC50 was 2700 nM.

Q: Which IC50 [1] does the source give for COc1ccc(-c2cc(CC3CO3)ccc2O)cc1CC1CO1 (centres undefined) here?
A: Its IC50 is “Not Active”.

Q: And the IC50 [4]?
A: Its IC50 is “Not Active”.

Q: What about the IC50 [6] of the same molecule?
A: The IC50 was “Not Active”.

Q: What does the source list for CCCc1ccc(OC)c(-c2ccc(OC)c(CCC)c2)c1?
A: IC50 ([1]; read-out: IC50): > 20000 nM; inhibition [2]: 27.3%; inhibition [3]: 49.4%; inhibition [5]: 24.4%; IC50 ([6]; read-out: IC50): 6900 nM

Q: C=CCc1ccc(OC)c(-c2ccc(OC)c(CC=C)c2)c1 was tested. Which IC50 ([1]; read-out: IC50) did it give?
A: Its IC50 is 11400 nM.

Q: And the inhibition [2]?
A: The inhibition was 45.1%.

Q: What about the inhibition [3] of the same molecule?
A: The inhibition was 47.8%.

Q: And the IC50 ([4]; read-out: IC50)?
A: The IC50 was 15000 nM.

Q: What about the inhibition [5] of the same molecule?
A: Its inhibition is 27.8%.

Q: And the IC50 ([6]; read-out: IC50)?
A: The IC50 was 7700 nM.

Q: How did the IC50 ([1]; read-out: IC50) turn out when C=CCc1ccc(O)c(-c2ccc(OC)c(CC=C)c2)c1 [METHYLHONOKIOL] was run?
A: Its IC50 is 100 nM.

Q: And the inhibition [2]?
A: Its inhibition is 90.8%.

Q: What about the inhibition [3] of the same molecule?
A: The inhibition was 95.3%.

Q: What about the IC50 ([4]; read-out: IC50) of the same molecule?
A: Its IC50 is 1500 nM.

Q: And the inhibition [5]?
A: The inhibition was 96.4%.

Q: And the IC50 ([6]; read-out: IC50)?
A: Its IC50 is 60 nM.

Q: CCCc1ccc(O)c(-c2ccc(OC)c(CCC)c2)c1 was tested. Which IC50 ([1]; read-out: IC50) did it give?
A: Its IC50 is 7700 nM.

Q: And the inhibition [2]?
A: Its inhibition is 56.5%.

Q: And the inhibition [3]?
A: Its inhibition is 11.6%.

Q: What about the IC50 ([4]; read-out: IC50) of the same molecule?
A: The IC50 was 1400 nM.

Q: And the inhibition [5]?
A: Its inhibition is 97.1%.

Q: C=CCc1ccc(OC(C)=O)c(-c2ccc(OC)c(CC=C)c2)c1 was tested. Which inhibition [2] did it give?
A: Its inhibition is 18%.

Q: What about the inhibition [3] of the same molecule?
A: The inhibition was 56.3%.

Q: What about the IC50 ([4]; read-out: IC50) of the same molecule?
A: Its IC50 is 2200 nM.

Q: And the inhibition [5]?
A: The inhibition was 76.3%.

Q: And the IC50 ([6]; read-out: IC50)?
A: Its IC50 is 4900 nM.

Q: CCCc1ccc(O)c(-c2ccc(O)c(CCC)c2)c1 was tested. Which IC50 ([1]; read-out: IC50) did it give?
A: The IC50 was 800 nM.

Q: What about the inhibition [2] of the same molecule?
A: The inhibition was 89.6%.

Q: What about the inhibition [3] of the same molecule?
A: The inhibition was 81.6%.

Q: And the IC50 ([4]; read-out: IC50)?
A: The IC50 was 1700 nM.

Q: What about the inhibition [5] of the same molecule?
A: The inhibition was 99.9%.

Q: What about the IC50 ([6]; read-out: IC50) of the same molecule?
A: The IC50 was 2100 nM.

Q: How did the IC50 ([1]; read-out: IC50) turn out when C=CCc1ccc(O)c(-c2ccc(O)c(CC=C)c2)c1 [HONOKIOL] was run?
A: Its IC50 is 1800 nM.

Q: What about the inhibition [2] of the same molecule?
A: The inhibition was 91%.

Q: And the inhibition [3]?
A: Its inhibition is 88.3%.

Q: And the IC50 ([4]; read-out: IC50)?
A: Its IC50 is 4200 nM.

Q: And the inhibition [5]?
A: The inhibition was 94%.

Q: What about the IC50 ([6]; read-out: IC50) of the same molecule?
A: Its IC50 is 2100 nM.

— ChEMBL document CHEMBL1152958 (Bioorg Med Chem, 2009)
